Experimental data taken from ChEMBL document CHEMBL1124412, “Long acting dihydropyridine calcium antagonists. 2. 2-[2-Aminoheterocycloethoxy]methyl derivatives” (J Med Chem, 1989).

Columns and labels:
Rattus norvegicus = species: Rattus norvegicus; test: Concentration required to inhibit calcium-induced constriction of potassium-depolarized rat aorta by 50%; type: functional
Cavia porcellus = species: Cavia porcellus; test: In vitro assessment of negative inotropy in the isolated Langendorff perfused guinea pig heart; type: functional
Canis familiaris = test: Percent decrease in coronary vascular resistance in dogs at 150 u/kg intravenous dose; type: functional, Canis lupus familiaris
In short: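 Anaesthetized beagle dogs were implanted with catheters for blood pressure, left ventricular pressure and intravenous dosing, and given 150 µg/kg i.v. Coronary blood flow was measured by hydrogen clearance with platinum electrodes in the coronary sinus and femoral artery, and cardiac output by thermodilution. Coronary vascular resistance was derived from these measurements, and the duration-of-action half-life was followed in hours.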

| SMILES | IC50 (Rattus norvegicus) | pIC25 (Cavia porcellus) | Decrease in CVR (Canis familiaris) |
| --- | --- | --- | --- |
| CCO/C(O)=C1\C(COCCNc2nccnc2Cl)=NC(C)=C(C(=O)OC)C1c1cccc(Cl)c1Cl (stereo unspecified) | 2.51 nM | 7.4 | – |
| CCO/C(O)=C1\C(COCCNC2=NC(=O)C(C)(C)N2)=NC(C)=C(C(=O)OC)C1c1cccc(Cl)c1Cl (stereo unspecified) | 20 nM | 6.2 | – |
| CCO/C(O)=C1\C(COCCNc2cc(NC)ncn2)=NC(C)=C(C(=O)OC)C1c1cccc(Cl)c1Cl (stereo unspecified) | 3.16 nM | 7.2 | – |
| CCO/C(O)=C1\C(COCCNc2ccnc(O)n2)=NC(C)=C(C(=O)OC)C1c1cccc(Cl)c1Cl (stereo unspecified) | 1.58 nM | 6.7 | 62% |
| CCO/C(O)=C1\C(COCCNc2n[nH]c(N)n2)=NC(C)=C(C(=O)OC)C1c1ccccc1Cl (stereo unspecified) | 20 nM | 6.2 | – |
| CCO/C(O)=C1\C(COCCNc2cc(O)ncn2)=NC(C)=C(C(=O)OC)C1c1cccc(Cl)c1Cl (stereo unspecified) | 1.26 nM | 7.2 | – |
| CCO/C(O)=C1\C(C)=NC(COCCNc2n[nH]c(N)n2)=C(C(=O)OC)C1c1cccc(Cl)c1Cl (stereo unspecified) | 100 nM | 5.5 | – |
| CCO/C(O)=C1\C(COCCNc2nccc(O)n2)=NC(C)=C(C(=O)OC)C1c1cccc(Cl)c1Cl (stereo unspecified) | 2.51 nM | 6.7 | 70% |
| CCO/C(O)=C1\C(COCCNc2n[nH]c(N)n2)=NC(C)=C(C(=O)OC)C1c1cccc(Cl)c1Cl (stereo unspecified) | 6.31 nM | 6.3 | 70% |
| CCO/C(O)=C1\C(COCCNc2nc(N)n(C)n2)=NC(C)=C(C(=O)OC)C1c1cccc(Cl)c1Cl (stereo unspecified) | 3.98 nM | 6.8 | – |
| CCO/C(O)=C1\C(COCCNc2noc(N)n2)=NC(C)=C(C(=O)OC)C1c1cccc(Cl)c1Cl (stereo unspecified) | 3.16 nM | 7.3 | 76% |
| CCO/C(O)=C1\C(COCCNc2n[nH]c(N)n2)=NC(C)=C(C(=O)OC)C1c1cccc(Cl)c1 (stereo unspecified) | 126 nM | – | – |
| CCO/C(O)=C1\C(COCCNc2n[nH]c(N)n2)=NC(C)=C(C(=O)OC)C1c1cccc(C(F)(F)F)c1Cl (stereo unspecified) | 3.98 nM | 6.3 | – |
| CCO/C(O)=C1\C(COCCNc2nc(O)cs2)=NC(C)=C(C(=O)OC)C1c1cccc(Cl)c1Cl (stereo unspecified) | 20 nM | 6.1 | – |
| CCO/C(O)=C1\C(COCCNc2n[nH]c(O)n2)=NC(C)=C(C(=O)OC)C1c1cccc(Cl)c1Cl (stereo unspecified) | 10 nM | 6.4 | – |
| CCOC(=O)NC(=S)NCCOCC1=C(C(=O)OCC)C(c2cccc(Cl)c2Cl)/C(=C(\O)OC)C(C)=N1 (stereo unspecified) | 31.6 nM | 6.2 | – |
| CCO/C(O)=C1\C(COCCNc2n[nH]c(N)n2)=NC(C)=C(C(=O)OC)C1c1cccnc1Cl (stereo unspecified) | 316 nM | 6 | – |
| CCO/C(O)=C1\C(COCCNc2nc(O)cc(-c3ccccc3)n2)=NC(C)=C(C(=O)OC)C1c1cccc(Cl)c1Cl (stereo unspecified) | 7.94 nM | 6.9 | – |
| CCO/C(O)=C1\C(COCCNc2nccnc2NC)=NC(C)=C(C(=O)OC)C1c1cccc(Cl)c1Cl (stereo unspecified) | 5.01 nM | 7 | – |
| CCO/C(O)=C1\C(COCCNc2cc(Cl)ncn2)=NC(C)=C(C(=O)OC)C1c1cccc(Cl)c1Cl (stereo unspecified) | 12.6 nM | 7.7 | – |
| CCO/C(O)=C1\C(COCC/N=C(/N)S)=NC(C)=C(C(=O)OC)C1c1cccc(Cl)c1Cl (stereo unspecified) | 1 nM | 7.2 | – |
| CCO/C(O)=C1\C(COCCNc2n[s+]([O-])nc2N)=NC(C)=C(C(=O)OC)C1c1cccc(Cl)c1Cl (stereo unspecified) | 15.8 nM | 7 | – |
| CCO/C(O)=C1\C(COCCNc2n[s+]([O-])nc2OC)=NC(C)=C(C(=O)OC)C1c1cccc(Cl)c1Cl (stereo unspecified) | 10 nM | 7.1 | – |
| COC(=O)C1=C(C)NC(C)=C(C(=O)OC)C1c1ccccc1[N+](=O)[O-] [NIFEDIPINE] | – | 7.5 | 77% |
